Laboratory results published in ChEMBL document CHEMBL4602668, “Oxygenated Cyclohexene Derivatives and Other Constituents from the Roots of Monanthotaxis trichocarpa” (J Nat Prod, 2020).
Values after ≈ are worked out from the molar mass of the structure shown. Active and inactive are the calls of the source. The rule behind the calls is not given here.

Test system: Bacillus subtilis
Assay: Antibacterial activity against Bacillus subtilis incubated for 18 hrs by AlamarBlue assay
Format: functional
Conditions: not given

SMILES	MIC [µM]
COc1cc(O)c(Cc2ccccc2O)c(O)c1C(=O)CCc1ccccc1 [UVARETIN]	18 (≈ 6.81 µg/mL)

Test system: MCF7
Assay: Cytotoxicity against human MCF7 cells after 24 hrs by PrestoBlue cell viability reagent based assay
Format: functional
Conditions: MCF7, 24 h
How it was run: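 MCF-7 cells were kept in exponential growth in DMEM with 10% fetal calf serum, reseeded in 96-well plates, and settled 24 h. Compounds were added from DMSO stock (final solvent 0.3% v/v) in 2-fold dilutions for 24 h. Viability was read as resorufin fluorescence (ex 544/em 590 nm) and expressed as % of solvent-only control. EC50 came from three independent replicate experiments.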

SMILES	EC50 [µM]
COc1cc(O)c(Cc2ccccc2O)c(O)c1C(=O)CCc1ccccc1 [UVARETIN]	10.2

Test system: Escherichia coli
Assay: Antibacterial activity against Escherichia coli at 5 mM incubated for 18 hrs by AlamarBlue assay
Format: functional, organism-based
Conditions: not given

SMILES	Activity
COc1ccc(C(=O)C(C)c2ccc(O)cc2)c(O)c1 (centres undefined)	inactive
CC[C@H](/C=C/[C@@H](C)[C@H]1CC[C@H]2[C@@H]3CC=C4C[C@@H](O)CC[C@]4(C)[C@H]3CC[C@]12C)C(C)C	inactive
CO[C@@H]1[C@H](OC(=O)c2ccccc2)C=C[C@@H](O)[C@@]1(O)COC(=O)c1ccccc1	inactive
CO[C@H]1[C@H](OC(=O)c2ccccc2)C=C[C@H](Cl)[C@]1(O)COC(=O)c1ccccc1	inactive
CO[C@H]1C=C[C@@H](OC(=O)c2ccccc2)[C@@H](OC)[C@]1(O)COC(=O)c1ccccc1	inactive
O=C(OCc1ccccc1)c1ccccc1	inactive
COc1c(Cc2ccccc2O)c(O)c(Cc2ccccc2O)c(O)c1C(=O)CCc1ccccc1	inactive
COc1ccccc1COC(=O)c1ccccc1	inactive
COc1cc(O)cc(O)c1C(=O)CCc1ccccc1	inactive
CC(=O)O[C@@H]1C=C[C@@H](OC(=O)c2ccccc2)[C@H](O)[C@]1(O)COC(=O)c1ccccc1	inactive
COc1cc(O)c(Cc2ccccc2O)c(O)c1C(=O)CCc1ccccc1 [UVARETIN]	inactive
CC[C@H](CC[C@@H](C)[C@H]1CC[C@H]2[C@@H]3CC=C4C[C@@H](O)CC[C@]4(C)[C@H]3CC[C@]12C)C(C)C	inactive
